Test results reported in PMC5091360 (Science Advances, 2016).

Legend:
PDGFR-β = settings: such as in the case of sunitinib and PDGFR-β; cited from earlier work
[1] = system: IgD2 domain from human VEGFR-3; assay: phage PCAIWF binding to recombinant VEGFR-3 IgD2; settings: peptide 100 μg/ml; FLISA, duplicate wells
HUVECs = assay: endothelial tube formation in Matrigel; assay type: cell-based, human; settings: peptide 500 μg/ml in Matrigel
Procedure, shortened: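 HUVECs (1.5 × 10^4 per well) plated on Matrigel containing 1% DMSO, with or without peptide (500 μg/ml) in the gel. Cells kept in RPMI 1640 with VEGF-A (30 ng/ml) or VEGF-C (100 ng/ml). Tubes counted per field at 4× by bright-field microscopy. Triplicate wells; two independent experiments; Student's t test.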

[2] = system: ERK1/2 pathway in lymphatic endothelial cells (LECs); assay: ERK1/2 phosphorylation in lymphatic endothelial cells; assay type: cell-based, human; settings: 10 min, 37°C
Procedure, shortened: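 Human dermal lymphatic microvascular endothelial cells were cultured overnight in EBM2 with 2% FBS, then starved 18 h in EBM2 with 0.2% BSA. They were stimulated with VEGF-A, VEGF-C or FGF-1, with or without test peptide or scrambled peptide (30 μg/ml). Lysates were immunoblotted for total and phospho-ERK1/2 using infrared-dye secondaries, and the phospho/total intensity ratio was taken. Two experiments were run; ANOVA with Tukey.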

[3] = system: IgD2-3 domains from human VEGFR-3; assay: phage PCAIWF binding to recombinant VEGFR-3 IgD2-3; settings: peptide 100 μg/ml; FLISA, duplicate wells
human VEGFR-1 = assay: FLISA binding assay, NRP-1 to VEGFR-1; settings: human NRP-1, FLISA
Procedure, shortened: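 Human VEGFR-1 extracellular domain coated at 200 ng per well in PBS overnight at 4°C, then blocked with Odyssey blocking buffer. Wells incubated with NRP-1 or NRP-2 in PBS with 10% (v/v) DMSO and 10% blocking buffer, with or without peptide (100 μg/ml). Bound NRP detected with goat anti-NRP-1 or anti-NRP-2 serum (1:100), then IRDye 680LT anti-goat, by infrared scanning. Duplicate wells; ANOVA with Tukey.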

VEGFR-1 [4] = settings: read-out: Kd, NRP-1 to VEGFR-1; cited from earlier work
VEGFR-1 [5] = assay: phage binding assay, immobilized VEGFR-1; settings: 10^8 TU in 50 μl PBS, 2 hours, room temperature; triplicate plating
VEGFR-2 = assay: phage binding assay, immobilized VEGFR-2; settings: 10^8 TU in 50 μl PBS, 2 hours, room temperature; triplicate plating
human VEGFR-3 = assay: phage binding assay, immobilized human VEGFR-3; settings: 10^8 TU in 50 μl PBS, 2 hours, room temperature; control insertless phage Fd; colony count or phage-FLISA; triplicate plating
mouse VEGFR-3 = assay: phage binding assay, immobilized mouse VEGFR-3; settings: 10^8 TU in 50 μl PBS, 2 hours, room temperature; control insertless phage Fd; colony count or phage-FLISA; triplicate plating
NRP-2 = assay: phage binding assay, immobilized NRP-2; settings: 10^8 TU in 50 μl PBS, 2 hours, room temperature; triplicate plating
NRP-1 = assay: phage binding assay, immobilized NRP-1; settings: 10^8 TU in 50 μl PBS, 2 hours, room temperature; triplicate plating
[6] = clinical studies; cited from earlier work
VEGF family = settings: cited from earlier work
rat NRP-2 = target: T1, rat NRP-2 (rat, UniProt O35276); assay: ELISA
T1 sequence: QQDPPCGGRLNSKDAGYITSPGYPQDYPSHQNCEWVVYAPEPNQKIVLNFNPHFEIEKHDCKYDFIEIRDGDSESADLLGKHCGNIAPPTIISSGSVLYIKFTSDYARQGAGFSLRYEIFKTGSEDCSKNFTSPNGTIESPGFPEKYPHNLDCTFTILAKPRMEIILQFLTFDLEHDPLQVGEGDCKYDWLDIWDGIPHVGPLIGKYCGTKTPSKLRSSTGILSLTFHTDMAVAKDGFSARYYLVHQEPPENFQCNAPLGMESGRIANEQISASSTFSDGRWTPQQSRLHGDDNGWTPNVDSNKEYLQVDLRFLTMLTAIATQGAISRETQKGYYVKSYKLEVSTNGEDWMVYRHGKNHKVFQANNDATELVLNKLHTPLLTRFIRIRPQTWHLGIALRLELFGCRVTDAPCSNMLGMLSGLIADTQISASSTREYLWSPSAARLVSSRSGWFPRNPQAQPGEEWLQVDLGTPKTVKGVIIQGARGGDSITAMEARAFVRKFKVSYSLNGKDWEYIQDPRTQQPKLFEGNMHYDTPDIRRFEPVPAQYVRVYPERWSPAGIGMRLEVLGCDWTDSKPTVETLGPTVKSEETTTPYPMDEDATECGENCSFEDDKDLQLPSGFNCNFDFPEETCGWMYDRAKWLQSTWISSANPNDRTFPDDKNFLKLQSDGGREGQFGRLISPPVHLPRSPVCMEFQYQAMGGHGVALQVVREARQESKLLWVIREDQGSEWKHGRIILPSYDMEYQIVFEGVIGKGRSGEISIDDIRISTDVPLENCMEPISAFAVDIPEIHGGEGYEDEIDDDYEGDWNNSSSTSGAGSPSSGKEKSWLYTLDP

[7] = system: IgD2-3 domains from human VEGFR-3; assay: VEGF-C binding to recombinant VEGFR-3 IgD2-3; settings: FLISA, no peptide, duplicate wells
VEGFR-3 [8] = target: T2, VEGFR-3 (Mus musculus, UniProt P35917); assay: competition assay, binding of phage PCAIWF to immobilized VEGFR-3; settings: VEGF-A or VEGF-C (10 ng/ml); triplicate plating
T2 sequence (P35917 25-770): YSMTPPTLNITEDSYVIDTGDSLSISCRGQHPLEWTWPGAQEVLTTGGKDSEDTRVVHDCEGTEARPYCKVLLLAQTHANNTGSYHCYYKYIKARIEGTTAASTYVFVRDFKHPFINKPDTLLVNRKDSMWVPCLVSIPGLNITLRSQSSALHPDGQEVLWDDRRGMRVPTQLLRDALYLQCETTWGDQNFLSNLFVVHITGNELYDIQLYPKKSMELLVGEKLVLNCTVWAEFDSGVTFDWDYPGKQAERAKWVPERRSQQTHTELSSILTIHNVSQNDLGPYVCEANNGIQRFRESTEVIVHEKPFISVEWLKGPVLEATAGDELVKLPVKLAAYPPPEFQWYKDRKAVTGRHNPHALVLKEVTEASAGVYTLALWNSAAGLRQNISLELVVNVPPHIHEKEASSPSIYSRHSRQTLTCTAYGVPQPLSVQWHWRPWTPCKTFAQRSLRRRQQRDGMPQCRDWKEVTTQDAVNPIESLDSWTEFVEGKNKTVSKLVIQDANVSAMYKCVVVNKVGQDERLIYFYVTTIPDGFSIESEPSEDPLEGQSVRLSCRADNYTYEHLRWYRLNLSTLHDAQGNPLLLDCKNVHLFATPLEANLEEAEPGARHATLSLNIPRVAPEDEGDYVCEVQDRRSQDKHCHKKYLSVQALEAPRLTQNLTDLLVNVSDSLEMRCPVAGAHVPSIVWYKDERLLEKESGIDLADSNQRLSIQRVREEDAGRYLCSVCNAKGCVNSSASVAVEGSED

[9] = system: IgD2 domain from human VEGFR-3; assay: VEGF-C binding to recombinant VEGFR-3 IgD2; settings: FLISA, no peptide, duplicate wells
VEGFR-3 [10] = target: T2, VEGFR-3; assay: competition assay, binding of phage WVCSGG to immobilized VEGFR-3; settings: VEGF-C or VEGF-A in competition

## CCN(CC)CCNC(=O)c1c(C)[nH]c(/C=C2\C(=O)Nc3ccc(F)cc32)c1C [sunitinib]
PDGFR-β
  side effects: cardiotoxicity

## IFCAPW
[1]
  inhibition of phage PCAIWF binding to IgD2 by synthetic peptide: not by the control peptide
HUVECs; VEGF-A 30 ng/ml
  inhibition of tube formation, VEGF-A stimulated (in words): not by the control scramble peptide
HUVECs; VEGF-C 100 ng/ml
  inhibition of tube formation, VEGF-C stimulated (in words): not by the control scramble peptide
[2]; FGF-1 100 ng/ml, peptide 30 μg/ml
  effect on FGF-1 induced phosphorylation of ERK1/2: no effect on this downstream signaling event
[2]; VEGF-A 100 ng/ml, peptide 30 μg/ml
  effect on VEGF-A induced phosphorylation of ERK1/2: no effect on this downstream signaling event
[2]; VEGF-C 100 ng/ml, peptide 30 μg/ml
  effect on VEGF-C induced phosphorylation of ERK1/2: no effect on this downstream signaling event
[3]
  inhibition of phage PCAIWF binding to IgD2-3 by synthetic peptide: not by the control peptide

## NRP-1: neuropilin-1, co-receptor for VEGF
Human VEGFR-1
  NRP-1 binding to VEGFR-1: strong interaction
VEGFR-1 [4]
  Kd: ~1.8 nM

## PCAIWF [phage PCAIWF]
VEGFR-1 [5]
  phage binding to VEGFR-1: not to the other receptors, VEGFR-1 and VEGFR-2
VEGFR-2
  phage binding to VEGFR-2: not to the other receptors, VEGFR-1 and VEGFR-2
Human VEGFR-3
  phage binding to human VEGFR-3: both phages bound to mouse and human VEGFR-3
Mouse VEGFR-3
  phage binding to mouse VEGFR-3: both phages bound to mouse and human VEGFR-3
NRP-2
  phage binding to NRP-2: not to the other receptors, VEGFR-1 and VEGFR-2 (Fig. 1, C and D), including the two other non-RTKs, NRP-1 and NRP-2
NRP-1
  phage binding to NRP-1: not to the other receptors, VEGFR-1 and VEGFR-2 (Fig. 1, C and D), including the two other non-RTKs, NRP-1 and NRP-2

## aflibercept: ligand-binding domain of VEGFR-1 fused to an Ig constant region
[6]
  clinical efficacy in ophthalmology: better efficacy compared to bevacizumab and ranibizumab
VEGF family
  VEGF family members targeted: will target multiple members of the VEGF family (VEGF-A, VEGF-B, and PlGF) but will miss others (VEGF-C and VEGF-D)

B1: human VEGFR-1 extracellular domain (Fc fusion) (Fc fusion)
chain: SKLKDPELSLKGTQHIMQAGQTLHLQCRGEAAHKWSLPEMVSKESERLSITKSACGRNGKQFCSTLTLNTAQANHTGFYSCKYLAVPTSKKKETESAIYIFISDTGRPFVEMYSEIPEIIHMTEGRELVIPCRVTSPNITVTLKKFPLDTLIPDGKRIIWDSRKGFIISNATYKEIGLLTCEATVNGHLYKTNYLTHRQTNTIIDVQISTPRPVKLLRGHTLVLNCTATTPLNTRVQMTWSYPDEKNKRASVRRRIDQSNSHANIFYSVLTIDKMQNKDKGLYTCRVRSGPSFKSVNTSVHIYDKAFITVKHRKQQVLETVAGKRSYRLSMKVKAFPSPEVVWLKDGLPATEKSARYLTRGYSLIIKDVTEEDAGNYTILLSIKQSNVFKNLTATLIVNVKPQIYEKAVSSFPDPALYPLGSRQILTCTAYGIPQPTIKWFWHPCNHNHSEARCDFCSNNEESFILDADSNMGNRIESITQRMAIIEGKNKMASTLVVADSRISGIYICIASNKVGTVGRNISFYITDVPNGFHVNLEKMPTEGEDLKLSCTVNKFLYRDVTWILLRTVNNRTMHYSISKQKMAITKEHSITLNLTIMNVSLQDSGTYACRARNVYTGEEILQKKEITIRDQEAPYLLRNLSDHTVAISSSTTLDCHANGVPEPQITWFKNNHKIQQEPGIILGPGSSTLFIERVTEEDEGVYHCKATNQKGSVESSAYLTVQGTSDKSNLE
Rat NRP-2
  binding result: binds

B2: VEGF-C: VEGF family member, recombinant human ligand (protein)
chain: AHYNTEILKSIDNEWRKTQCMPREVCIDVGKEFGVATNTFFKPPCVSVYRCGGCCNSEGLQCMNTSTSYLSKTLFEITVPLSQGPKPVTISFANHTSCRCMSKLDVYRQVHSIIRR
[7]
  VEGF-C binding to IgD2-3: binds to both recombinant ligand-binding domains IgD2 (Fig. 2F) and IgD2-3
VEGFR-3 [8]
  inhibition of phage PCAIWF binding to VEGFR-3 by growth factor: Only VEGF-C prevents the binding of phage PCAIWF to the receptor (Fig. 2A) in a dose-dependent manner
[2]; growth factor 100 ng/ml, 1% DMSO, heparin 10 U/ml
  phosphorylation of ERK1/2 upon growth factor stimulation: phosphorylation of ERK1/2 increases
[9]
  VEGF-C binding to IgD2: binds to both recombinant ligand-binding domains IgD2
VEGFR-3 [10]
  inhibition of phage WVCSGG binding to VEGFR-3 by growth factor: binding of phage WVCSGG to VEGFR-3 is also inhibited by VEGF-C
